Source: paper PMC12178318 (Cancer, 2025)

Assays:
[1] = system: patients with mycosis fungoides or Sézary syndrome; settings: cited from earlier work
[2] = system: patients with advanced solid tumors; assay: Phase 1 safety and tolerability; format: in vivo, human; settings: any cycle, N = 36
How it was run: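 Adults (≥18 y) with locally advanced or metastatic solid tumours who had failed available therapy. They took oral test compound at 0.3–100 mg once daily alone for 28 days (cycle 0), then with IV anti-CCR4 antibody 1 mg/kg weekly (cycle 1) and every 2 weeks thereafter. AEs were coded by MedDRA 19.0 and graded by CTCAE 4.03, with relatedness judged by investigators. The DLT window was 56 days. Patients receiving any dose were counted as frequency and percentage.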

[3] = 184 mogamulizumab-treated patients, MAVORIC

**Q.** For “mogamulizumab: recombinant, humanized monoclonal antibody of immunoglobulin G1-κ targeting CCR4”, which “IRRs, patients” value [1, 3] is on record?
**A.** 33%

**Q.** What about the “drug eruptions, patients” value [1, 3] of the same substance?
**A.** 24%

**Q.** What about the “long-term responders who experienced drug eruptions” value ([1]; post hoc analysis of MAVORIC) of the same substance?
**A.** 60%

**Q.** What about the “IRRs related (TRAE) to the named drug, patients” value [2] of the same substance?
**A.** 39%

**Q.** And the “drug eruption related (TRAE) to the named drug, patients” value [2]?
**A.** 50%

**Q.** And the “nausea related (TRAE) to the named drug, patients” value [2]?
**A.** 14%
